Source: publication PMC2266580 (The Journal of General Physiology, 2005)
Residue numbers refer to the chain shown, from its start. “And” between values parts separate entries of the source, which are not always exact repeats. Equal values may be shown once.

Assays:
Type in all cases: biochemical
[1] = biological target: T1, Kir6.2/ΔC26/G334R channel (slow burst exit gating patches) (Homo sapiens, UniProt Q14654, G334R); conditions: 50 μM protamine
T1 sequence (Q14654 1-364 G334R limits assumed): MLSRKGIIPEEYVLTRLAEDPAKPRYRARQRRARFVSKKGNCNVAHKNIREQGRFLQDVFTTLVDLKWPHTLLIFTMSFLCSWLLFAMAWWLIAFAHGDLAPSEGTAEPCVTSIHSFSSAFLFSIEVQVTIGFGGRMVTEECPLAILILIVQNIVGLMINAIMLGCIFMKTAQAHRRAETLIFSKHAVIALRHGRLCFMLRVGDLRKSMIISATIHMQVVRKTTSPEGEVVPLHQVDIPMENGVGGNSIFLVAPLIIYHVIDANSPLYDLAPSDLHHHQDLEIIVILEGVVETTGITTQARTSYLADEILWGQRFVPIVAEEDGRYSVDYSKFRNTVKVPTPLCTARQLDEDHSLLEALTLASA
In short: (§1)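 Channels expressed in Xenopus oocytes: SUR1 plus Kir6.2 for line 1, Kir6.2ΔC26/G334R for line 2. Inside-out patches were held at −80 mV. Pipette contained (mM) 150 KCl, 10 NaCl, 1 CaCl2, 10 EGTA, 10 HEPES, pH 7.4. […] Signals filtered at 4 kHz, sampled at 20 kHz. Half-amplitude event detection, missed-event-corrected duration histogram fits, n = 5, mean ± SEM.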

[2] = biological target: wild-type SUR1/Kir6.2 channel (Homo sapiens, UniProt Q14654); conditions: 50 μM protamine
In short: as §1

[3] = biological target: T2, Kir6.2ΔC26 G334 (wild type) channel (Homo sapiens, UniProt Q14654); test: ATP inhibition of wild-type
T2 sequence (Q14654 1-364 limits assumed): T1 sequence (Q14654 1-364 G334R limits assumed) with R334G

[4] = biological target: Kir6.2ΔC26 334E channel; test: ATP inhibition of 334E channels, inside-out patch; conditions: read-out: Ki,ATP, Xenopus oocytes, without SUR, −80 mV
[5] = biological target: Kir6.2ΔC26 333K channel; test: ATP inhibition of 333K channels, inside-out patch; conditions: read-out: Ki,ATP, Xenopus oocytes, without SUR, n = 6
[6] = biological target: Kir6.2ΔC26 334A channel; test: ATP inhibition of 334A channels, inside-out patch; conditions: read-out: Ki,ATP, Xenopus oocytes, without SUR, −80 mV
[7] = biological target: Kir6.2ΔC26 334F channel; test: ATP inhibition of 334F channels, inside-out patch; conditions: read-out: Ki,ATP, Xenopus oocytes, without SUR, −80 mV

Sequence of wild-type SUR1/Kir6.2 channel (Q14654 whole entry): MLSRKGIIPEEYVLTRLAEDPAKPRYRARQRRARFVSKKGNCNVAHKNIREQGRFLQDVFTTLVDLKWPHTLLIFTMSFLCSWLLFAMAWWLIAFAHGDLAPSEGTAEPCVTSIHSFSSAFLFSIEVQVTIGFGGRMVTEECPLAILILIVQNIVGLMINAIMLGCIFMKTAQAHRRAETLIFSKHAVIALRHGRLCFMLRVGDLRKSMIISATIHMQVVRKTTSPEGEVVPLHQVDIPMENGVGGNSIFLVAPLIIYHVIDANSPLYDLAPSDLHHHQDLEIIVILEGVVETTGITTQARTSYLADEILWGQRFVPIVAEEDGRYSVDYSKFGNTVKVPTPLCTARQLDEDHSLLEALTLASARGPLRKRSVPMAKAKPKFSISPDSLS
Sequence of wild-type SUR1/Kir6.2 channel (Q09428 whole entry partner): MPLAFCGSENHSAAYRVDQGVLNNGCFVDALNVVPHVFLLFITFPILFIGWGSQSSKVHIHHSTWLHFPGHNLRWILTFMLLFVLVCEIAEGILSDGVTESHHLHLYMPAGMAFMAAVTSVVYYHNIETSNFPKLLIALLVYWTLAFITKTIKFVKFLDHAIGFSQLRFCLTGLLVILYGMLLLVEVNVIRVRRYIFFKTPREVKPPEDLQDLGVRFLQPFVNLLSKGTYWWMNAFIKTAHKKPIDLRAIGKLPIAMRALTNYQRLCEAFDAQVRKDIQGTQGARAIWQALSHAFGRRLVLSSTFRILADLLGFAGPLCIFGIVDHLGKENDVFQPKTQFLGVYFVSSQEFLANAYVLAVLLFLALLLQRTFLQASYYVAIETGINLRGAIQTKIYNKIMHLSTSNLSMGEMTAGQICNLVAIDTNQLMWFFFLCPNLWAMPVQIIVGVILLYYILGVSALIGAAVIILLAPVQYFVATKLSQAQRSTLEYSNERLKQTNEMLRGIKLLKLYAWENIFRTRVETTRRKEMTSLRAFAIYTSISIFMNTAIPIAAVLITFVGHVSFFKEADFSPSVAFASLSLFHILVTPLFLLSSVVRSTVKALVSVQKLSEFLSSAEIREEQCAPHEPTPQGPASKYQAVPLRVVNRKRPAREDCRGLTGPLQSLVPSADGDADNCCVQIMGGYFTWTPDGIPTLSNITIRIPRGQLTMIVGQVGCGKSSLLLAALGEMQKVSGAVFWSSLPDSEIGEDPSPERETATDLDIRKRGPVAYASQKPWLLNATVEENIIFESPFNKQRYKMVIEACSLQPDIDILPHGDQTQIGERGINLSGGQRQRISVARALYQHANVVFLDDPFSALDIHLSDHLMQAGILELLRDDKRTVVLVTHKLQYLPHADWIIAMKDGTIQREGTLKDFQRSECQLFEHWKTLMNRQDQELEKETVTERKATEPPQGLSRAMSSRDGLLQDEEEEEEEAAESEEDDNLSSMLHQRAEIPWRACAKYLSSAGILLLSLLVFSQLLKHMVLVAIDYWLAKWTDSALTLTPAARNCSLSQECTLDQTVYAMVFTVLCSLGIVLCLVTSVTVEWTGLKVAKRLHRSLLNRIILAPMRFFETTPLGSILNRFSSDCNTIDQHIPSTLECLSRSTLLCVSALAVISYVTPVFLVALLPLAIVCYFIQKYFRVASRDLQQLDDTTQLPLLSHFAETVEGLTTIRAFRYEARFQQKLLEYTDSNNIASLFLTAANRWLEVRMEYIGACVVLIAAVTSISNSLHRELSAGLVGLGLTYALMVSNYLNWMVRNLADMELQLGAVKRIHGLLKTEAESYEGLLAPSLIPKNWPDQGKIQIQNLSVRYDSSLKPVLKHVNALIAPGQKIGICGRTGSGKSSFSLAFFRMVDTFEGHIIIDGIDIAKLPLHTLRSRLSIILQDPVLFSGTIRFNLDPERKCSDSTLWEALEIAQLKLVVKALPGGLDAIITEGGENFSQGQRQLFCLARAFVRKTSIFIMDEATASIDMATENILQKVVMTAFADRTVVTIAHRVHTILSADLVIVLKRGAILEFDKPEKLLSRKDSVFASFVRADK

Compound	mean open time after protamine ([1]; absence of ATP, n = 5, before protamine 1.9 ± 0.2 ms) [ms]	mean burst time after protamine ([1]; absence of ATP, n = 5, before protamine 80.3 ± 10.7 ms) [ms]	effect on slowed gating from the burst ([1]; all 12 patches)	mean open time after protamine ([2]; absence of ATP, before protamine 2.1 ± 0.2 ms) [ms]	mean burst time after protamine ([2]; absence of ATP, before protamine 48.0 ± 7.4 ms) [ms]	effect on gating from the burst ([2]; cytoplasmic face, all six patches)	inhibition of channel activity ([3]; 10 mM ATP)	slope factor αH of Hill fit of ATP inhibition ([3]; wild-type channel, αH free variable)	Ki [4] [µM]	Ki [5] [µM]	Ki [6] [µM]	Ki [7]
protamine	1.1 ± 0.2	2.6 ± 1.8	fully restore the fast gating from the burst	1.0 ± 0.2	2.6 ± 0.9	dramatically speeded gating from the burst	–	–	–	–	–	–
Nc1ncnc2c1ncn2[C@@H]1O[C@H](COP(=O)(O)OP(=O)([O-])OP(=O)([O-])O)[C@@H](O)[C@H]1O.[Mg+2] [ATP]	–	–	–	–	–	–	complete inhibition	1.0 ± 0.1	5900 ± 20	2200 ± 300	2100 ± 50	3000 µM and 3100 µM
